The text below walks through data of ChEMBL document CHEMBL4808167, “Design, Synthesis, and Evaluation of Small Molecule Gαq/11 Protein Inhibitors for the Treatment of Uveal Melanoma” (J Med Chem, 2021).

Data set [1] deals with T1, GNAQ/GNA11 (Homo sapiens, UniProt P50148+P29992).
T1 sequence (P50148 whole entry): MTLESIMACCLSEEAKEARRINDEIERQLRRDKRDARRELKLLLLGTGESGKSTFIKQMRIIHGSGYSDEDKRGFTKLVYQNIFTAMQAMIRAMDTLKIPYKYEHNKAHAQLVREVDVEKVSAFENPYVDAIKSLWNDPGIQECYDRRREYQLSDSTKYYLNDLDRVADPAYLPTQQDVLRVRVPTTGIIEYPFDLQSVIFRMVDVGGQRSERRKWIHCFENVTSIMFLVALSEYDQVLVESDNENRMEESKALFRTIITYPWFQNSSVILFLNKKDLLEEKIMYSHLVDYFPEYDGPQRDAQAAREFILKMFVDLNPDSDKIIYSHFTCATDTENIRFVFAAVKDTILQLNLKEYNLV
T1 sequence (P29992 whole entry): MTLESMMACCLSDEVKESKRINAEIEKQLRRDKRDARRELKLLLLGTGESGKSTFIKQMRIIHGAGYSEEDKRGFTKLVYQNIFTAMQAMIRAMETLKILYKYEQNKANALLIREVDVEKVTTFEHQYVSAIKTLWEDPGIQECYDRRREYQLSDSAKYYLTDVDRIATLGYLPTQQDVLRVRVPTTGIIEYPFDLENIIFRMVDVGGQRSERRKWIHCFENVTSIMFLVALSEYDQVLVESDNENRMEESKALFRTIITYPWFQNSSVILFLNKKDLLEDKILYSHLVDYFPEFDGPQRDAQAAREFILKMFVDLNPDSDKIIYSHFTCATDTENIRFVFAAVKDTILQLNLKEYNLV
Put plainly: Inhibition of Galphaq/11 (unknown origin). It is filed as protein assay. A digest of the protocol: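 Carbachol-stimulated IP₁ accumulation in CHO cells stably expressing the M₁ receptor, read by HTRF. Cells (2 × 10⁴/well) in assay buffer with 0.2% BSA were preincubated with compound for 1 h at 37 °C. Carbachol (final 9 μM, ~EC₈₀) was then added with LiCl (final 20 mM) for 1 h at 37 °C plus 1 h at room temperature. Values are % inhibition at 10 μM or IC₅₀, three independent experiments.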

For data set [2], the target named is T2, GNAQ/GNA11 (Homo sapiens) (UniProt P50148+P29992). Put plainly: Inhibition of Galphaq/11 (unknown origin) expressed in CHO cells coexpressing M1 receptor assessed as reduction in carbachol-induced IP1 accumulation at 10 uM preincubated for 1 hr followed by carbachol stimulation and measured after 1 hr by HTRF assay relative to control. It is filed as cell-based. The settings on record: time 2.0 hrs. (In general: TR-FRET usually uses a lanthanide donor and a delayed reading to cut background.)

The test system of data set [3] is MP41. Put plainly: Inhibition of cell migration in human MP41 cells at 15 uM incubated for 48 hrs by transwell migration assay. It is filed as functional, cell-based. A digest of the protocol:
(§1)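 Transwell migration: 92.1 and MP41 cells (RPMI-1640, 10% FBS) seeded 1 × 10⁴/well in upper chamber in serum-free medium, 20% FBS medium below; overnight at 37 °C, then compound for 48 h. Non-migrated cells swabbed off; lower cells crystal violet-stained 30 min, counted by light microscopy. Mean SD of three independent experiments.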

A short description of data set [4]: Antiproliferative activity against human 92.1 cells assessed as inhibition of cell growth after 72 hrs by CCK8 assay. It is filed as functional, cell-based. The following applies: Homo sapiens, 921, 72 h. The method, boiled down: (§2)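 92.1 or MP41 cells in RPMI-1640 with 10% FBS were seeded at 3 × 10³ cells/well. Exposed to serial concentrations for 72 h at 37 °C, 5% CO₂. CCK-8 added for 1−4 h, absorbance read at 450 nm. IC₅₀ from concentration−response curve fit, mean ± SD.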
(In general: Tetrazolium assays rely on reduction of a dye to a coloured formazan, in cell work by metabolically active cells.)

Data set [5] concerns the target T2, GNAQ/GNA11 (Homo sapiens). Briefly: Inhibition of Galphaq/11 (unknown origin) expressed in HEK293 cells cotransfected with AT1R assessed as inhibition of Ang-II induced calcium release at 100 uM preincubated for 30 mins followed by Ang-II addition by Fluo-4AM dye based fluorescence assay. It is filed as cell-based. A digest of the protocol: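 HEK293 cells transfected with AT₁R, washed in HBSS with 0.1% BSA and loaded with Fluo-4 AM for 1 h at 37 °C. Washed, then pretreated with compound at 100 μM for 30 min. AngII at varying concentrations added 20 s into the fluorescence recording. Mean ± SD, n = 3.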

Data set [6] has as its system MP41. Briefly: Inhibition of cell invasion in human MP41 cells at 5 to 15 uM incubated for 48 hrs by transwell assay. It is filed as functional, cell-based. The following applies: dose 5-15 µM. The method, boiled down:
(§3)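 92.1 or MP41 cells (1 × 10⁴/well) seeded in serum-free medium in the upper transwell chamber, with 20% FBS medium below. Left overnight, then treated 48 h. Non-migrated cells swabbed off; cells on the lower side stained with crystal violet 30 min and counted by light microscopy (×40 for migration, ×100 for invasion). Mean ± SD, n = 3.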

Data set [7] in a line: Antiproliferative activity against human MP41 cells assessed as inhibition of cell growth after 72 hrs by CCK8 assay. It is filed as functional, cell-based. The settings on record: MP41, 72 h. A digest of the protocol: as §2
For data set [8], the system named is 921. Put plainly: Inhibition of cell invasion in human 921 cells at 5 to 15 uM incubated for 48 hrs by transwell assay. The following applies: dose 5-15 µM. It is filed as functional, cell-based. A digest of the protocol: as §3
Data set [9] deals with MP41. Put plainly: Inhibition of cell migration in human MP41 cells at 30 uM incubated for 48 hrs by Transwell migration assay. It is filed as functional, cell-based. The method, boiled down: as §1
Data set [10] deals with T2, GNAQ/GNA11 (Homo sapiens). Put plainly: Binding affinity to Galphaq/11 (unknown origin) expressed in HEK293 cells cotransfected with AT1R/Galphaq-RLuc8/ Ggamma2-venus/Gbeta1 assessed as inhibition of Ang-II induced-BRET signal at 100 uM preincubated for 1 hr followed by Ang-II addition by BRET assay. It is filed as cell-based. A digest of the protocol: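 HEK293 cells transiently transfected with AT₁R, Gαq-RLuc8, Gγ2-Venus and untagged Gβ1. Replated 24 h later, washed with HBS, starved 10 min, then pretreated with compound for 1 h at 37 °C. AngII added, followed by coelenterazine. BRET ratio taken as Venus emission (520−570 nm) over RLuc8 emission (370−480 nm). Mean ± SD, n = 3.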

Data set [11] concerns 921. Briefly: Inhibition of cell migration in human 921 cells at 15 uM incubated for 48 hrs by transwell migration assay. It is filed as functional, cell-based. The method, boiled down:
as §3

In data set [12] the target is T1, GNAQ/GNA11. Put plainly: Inhibition of Galphaq/11 (unknown origin) expressed in CHO cells coexpressing M1 receptor assessed as reduction in carbachol-induced IP1 accumulation preincubated for 1 hr followed by carbachol stimulation and measured after 1 hr by HTRF assay. It is filed as cell-based.
The subject of data set [13] is CHO. Put plainly: Induction of morphological changes in chinese hamster CHO cells overexpressing M1 receptor at 10 to 20 uM after 2 hrs by light microscopic analysis. It is filed as cell-based, Cricetulus griseus. The settings on record: dose 10-20 µM. A digest of the protocol: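 CHO-M₁ cells were treated with compound at 10 or 20 μM for 2 h, and changes in cell morphology were examined by microscopy.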

The subject of data set [14] is CHO. Briefly: Cytotoxicity against chinese hamster CHO cells overexpressing M1 receptor assessed as cell viability at 1.25 to 20 uM after 2 to 24 hrs by CCK8 assay. The following applies: dose lower 1.25 µM, time lower 2 hrs, dose upper 20 µM, time upper 24 hrs. It is filed as cell-based, Cricetulus griseus. A digest of the protocol:
(§4)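 CHO cells stably expressing the M₁ receptor were treated with a range of compound concentrations for 2 h or 24 h. Viability measured by CCK-8 and given as percentage. Mean ± SD of three independent experiments.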

Data set [15] in a line: Antitumor activity against human MP41 cells xenografted in nude BALB/c mouse assessed as tumor growth inhibition at 10 mg/kg, ip administered for once daily for 21 days and measured every 3 days. It is filed as functional. The settings on record: 504 h, time 21 day, read-out: TGI. The method, boiled down: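 MP41 tumours were passaged subcutaneously mouse-to-mouse in nude BALB/c mice (6−8 weeks, 20−25 g). Tertiary recipients randomized, n = 8/group, given 10 or 30 (mg/kg)/d ip or vehicle for 21 days. Tumour size (V = A × B² × π/6, caliper) and body weight taken every 3 days; tumours excised and weighed on day 22. TGI computed versus the vehicle group.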
(A xenograft is tissue or cells of one species grown in another, often human tumour cells in immunodeficient mice.)

The test system of data set [16] is CHO. Briefly: Cytotoxicity against chinese hamster CHO cells overexpressing M1 receptor assessed as cell viability at 5 uM after 2 hrs by CCK8 assay. It is filed as cell-based, Cricetulus griseus. The method, boiled down:
as §4

Activity calls are given as the source filed them. The calls are words filed in the database; no cut-off is given here. Starred links: 1 amine or outer side, 2 acyl side, 3 side chain; linkers in the order of their positions; H or OH if unused. Positions of bridges follow the written chain, without caps; N, C: chain ends. Non-standard residues stand in square brackets, D forms with d. Residues, ends and D or L forms follow the SMILES beside them. *: point of attachment. Leu(3R-OH,Nα-propionyl) = CCC(=O)N[C@H](C(=O)*)[C@H](O)C(C)C; X1 = CC(C)[C@@H](O[*:3])[C@H](N[*:1])C(=O)[*:2]; NMeT = CN[C@H](C(=O)O)[C@@H](C)O; dPhLac = O=C(O)[C@H](O)Cc1ccccc1; NMeA = CN[C@@H](C)C(=O)O; NMeDha = C=C(NC)C(=O)O A value given as a limit tells only on which side of the number the result lay.

A word on the IC50: it is the midpoint of a concentration-inhibition curve. As to `C=C1C(=O)N[C@@H](C)C(=O)N(C)[C@@H](C)C(=O)N[C@@H]([C@H](OC(=O)[C@@H](NC(=O)CC)[C@H](O)C(C)C)C(C)C)C(=O)N(C)[C@@H]([C@@H](C)OC)C(=O)O[C@H](C(C)C)[C@H](NC(C)=O)C(=O)O[C@H](Cc2ccccc2)C(=O)N1C` (Ac-[X1][dPhLac][NMeDha]A[NMeA][X1](Leu(3R-OH,Nα-propionyl))[NMeT](Me); ester 1-C), the IC50 at GNAQ/GNA11 [1] amounted to 0.032 µM.
A word on the inhibition: it is the relative decrease from the control value, in per cent. `N[C@@H](CS)C(=O)N1CCn2cc(-c3ccccc3)nc2[C@@H]1CC1CCCCC1`: the inhibition in [2] was determined as 32.6%. For the same compound, the inhibition entry in the data set on MP41 [3], with MP41 [6], in the data set on 921 [8], in the data set with MP41 [9] and in the data set on 921 [11] was “Active” in each case. Besides, the IC50 in data set [4] is 4.8 µM; in data set [7], 2.3 µM. Moreover, the outcome in [5] was inactive. Moreover, the outcome in data set [10] was Active.
Take `N[C@@H](Cc1ccc(O)cc1)C(=O)N1CCn2cc(-c3ccccc3)nc2[C@@H]1CC1CCCCC1`: the inhibition in [2] was 34%. Besides, the values for the IC50 (in [4]; in [7]; at GNAQ/GNA11 [12]) were 10.7 µM, 22.6 µM and 48.6 µM, respectively.
For the compound `N[C@H](CSSC[C@@H](N)C(=O)N1CCn2cc(-c3ccccc3)nc2[C@@H]1CC1CCCCC1)C(=O)N1CCn2cc(-c3ccccc3)nc2[C@@H]1CC1CCCCC1`, in data set [2], the inhibition worked out at 25.8%. Also, the Activity result in the data set on CHO [13], with CHO [14] and in the data set on CHO [16] was “Toxic” throughout. The inhibition result in the data set with MP41 [3], in the data set on MP41 [6], with 921 [8], in the data set with MP41 [9] and in the data set on 921 [11] was “Active” in each case. In addition, the values for the IC50 in data set [4] and in data set [7] were 6.8 µM and 10.5 µM, respectively. Also, the outcome in [5] was inactive. For the same compound, the inhibition in vivo at 10 mg/kg in data set [15] turned out to be 35.9%. For the same compound, in [10], the result was Active.
On to `CC(C)[C@H]1c2nc(-c3ccccc3)cn2CCN1C(=O)[C@@H](N)CCCCN`, for which the inhibition in data set [2] turned out to be 5.3%. Also, the IC50 in data set [4] and in data set [7] was more than 100 µM throughout.
As for `CC(C)C[C@@H]1c2nc(-c3ccccc3)cn2CCN1C(=O)C(C)C`, in data set [2], the inhibition is 2.6%. For the same compound, the IC50 in data set [4] and in data set [7] was more than 100 µM throughout.
Turning to `O=C([C@@H]1CCCN1)N1CCn2cc(-c3ccccc3)nc2[C@@H]1CC1CCCCC1`, the inhibition in data set [2] stood at 14.2%. For the same compound, the results for the IC50 in data set [4] and in data set [7] were 27.4 µM and 63.4 µM, respectively.
In the case of `N[C@@H](CS)C(=O)N1CCn2cc(-c3ccccc3)nc2[C@H]1Cc1ccccc1`, the inhibition in data set [2] turned out to be 19.5%. In addition, the IC50 was determined as 25.8 µM in data set [4] and 20 µM in data set [7].
For `CC(C)C[C@H]1c2nc(-c3ccccc3)cn2CCN1C(=O)[C@@H](N)CS`, in that order: 25.3%, 35.2 µM and 91.9 µM.
